Compound activity: PubChem, several laboratories
Hits are enriched below; roughly 4.5% of the tested compounds scored in any of these assays.
AHR act – human AHR activation. actives 2.5% (n = 320,000). activation, % at 5 µM. P35869. AHR-responsive luciferase reporter cells, luminescence; in the data active means activation above about 47%;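 further: 0% = vehicle wells and 100% = reference agonist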
Target sequence (P35869 whole entry, looked up): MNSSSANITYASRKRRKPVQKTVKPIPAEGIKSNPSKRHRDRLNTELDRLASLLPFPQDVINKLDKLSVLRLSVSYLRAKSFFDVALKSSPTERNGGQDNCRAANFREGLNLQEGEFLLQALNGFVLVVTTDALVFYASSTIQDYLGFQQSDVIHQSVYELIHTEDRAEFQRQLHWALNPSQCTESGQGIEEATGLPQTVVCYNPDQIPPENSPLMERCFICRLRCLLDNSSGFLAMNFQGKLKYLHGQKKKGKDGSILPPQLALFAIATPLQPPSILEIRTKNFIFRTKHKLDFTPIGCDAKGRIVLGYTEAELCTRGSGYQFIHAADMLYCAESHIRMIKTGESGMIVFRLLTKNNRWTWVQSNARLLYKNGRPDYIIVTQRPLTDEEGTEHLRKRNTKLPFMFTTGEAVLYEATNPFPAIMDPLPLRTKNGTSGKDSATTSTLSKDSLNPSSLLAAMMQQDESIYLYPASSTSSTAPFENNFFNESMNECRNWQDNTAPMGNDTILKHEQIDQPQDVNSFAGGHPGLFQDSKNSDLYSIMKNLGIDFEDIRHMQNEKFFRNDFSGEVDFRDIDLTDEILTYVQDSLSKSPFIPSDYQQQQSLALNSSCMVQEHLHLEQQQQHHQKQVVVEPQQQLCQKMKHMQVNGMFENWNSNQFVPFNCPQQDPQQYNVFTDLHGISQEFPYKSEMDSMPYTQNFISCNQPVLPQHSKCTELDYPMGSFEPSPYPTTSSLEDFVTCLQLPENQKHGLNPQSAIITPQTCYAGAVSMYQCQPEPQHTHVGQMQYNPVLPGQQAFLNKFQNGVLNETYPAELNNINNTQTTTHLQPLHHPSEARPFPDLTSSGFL
MDM2 E3 inh – Mdm2 E3 ligase (human) inhibition. actives 0.11% (n = 210,000). cell-based MDM2 ubiquitination luciferase reporter, 2 h; 0 = plate control, 100 = twice control, blank-subtracted. Q00987. AID 1230. signal enhancement, % at 5 µM;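 active means signal enhancement of 30% or more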;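 further: luminescence tracks abundance of the self-degrading MDM2-luciferase fusion protein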
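test system = mammalian cells stably expressing self-ubiquitinating, self-degrading MDM2 E3–luciferase fusion | quantity = 2000 cells/well | incubation = cell settling 4 h, compound treatment 2 h, both 37 °C | signal = luminescence with SteadyLite reagent, 15 min at room temperature | evaluation = % enhancement relative to plate controls after blank subtraction | benchmarks = plate controls and plate blanks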
NF-kB neuron act – compounds increasing NF-kB expression in human neuronal cells | NF-kB reporter expression; hits give high values | fold change at 12.5 µM | actives 1.6% (n = 190,000); in the data active means fold change above about 3.3
APP 5'UTR act – APP 5'UTR luciferase reporter activation | SH-SY5Y APP 5'UTR luciferase reporter, luminescence; zero percent = DMSO vehicle wells | activation, % at 2 µM | actives 1% (n = 190,000) | AID 1276;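 active means activation above a set limit, based on mean plus 3 SD of controls, cut at about 140% in these data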
STAT1 activator – STAT1 signaling activation | AID 932 | NIH 3T3 STAT1-luciferase reporter, IFN-gamma, luminescence; 100% = IFN-gamma alone, no compound | actives 2.6% (n = 200,000) | activation (% of control), % at 5.5 µM;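 active means activation above the screen-wide mean activation plus 3 SD, cut at about 130% in these data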;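 further: raw ratio to IFN-gamma control signal so 100% means no change and 0% no light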
PERK inh – blocks human PERK kinase; Q9NZJ5; CHO PERK-DD fusion, SEAP luminescence translation reporter; inhibition, % at 5.6 µM; actives 0.17% (n = 220,000);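 active means inhibition above the mean inhibition of all tested compounds plus 3 SD, set separately per screening campaign, cut at about 2.9% in these data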;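 further: PERK kinase domain activated by AP20187 dimerizer at 100 nM; 0% = DMSO with dimerizer and 100% = rapamycin at 8.4 µM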
STAT1 activ conf – confirmation of STAT1 signaling activators; actives 97% (n = 1,200); NIH 3T3 STAT1-luciferase reporter, IFN-gamma potentiation, luminescence; 100% = IFN-gamma EC80 alone, no compound; shares compounds with STAT1 activator; activation (% of control), % at 5.7 µM;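 active means activation above a set limit carried over from the earlier primary STAT1 screen, cut at about 140% in these data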;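 further: simple ratio to median IFN-gamma plus DMSO wells so 0% means no light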
NFkB act – counter-screen for STAT1 activators: NF-kappaB activation; activation (% of control), % at 5.7 µM; actives 43% (n = 1,200); shares compounds with STAT1 activator; HEK293T NF-kB luciferase reporter, TNF-alpha stimulated, luminescence; 100% = TNF-alpha with vehicle only;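 active means activation above the mean of solvent-only control wells plus 3 SD, set per campaign, cut at about 130% in these data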;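 further: TNF-alpha given at a submaximal dose yielding about 80% of full reporter signal; values are well signal over median control so 100% means no change and 0% no light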
STAT3 act STAT1c – counter-screen for STAT1 activators: human STAT3 activation; shares compounds with STAT1 activator; U3A cells STAT3-luciferase reporter, IL-6, luminescence; cells lack STAT1; 100 = IL-6 alone, no compound effect; activation (% of control), % at 5.7 µM; actives 46% (n = 1,200); AID 1316;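 active means activation above the solvent-only control well mean plus 3 SD, set per plate batch, cut at about 110% in these data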;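 further: 0% = no luminescence and 100% = median IL-6 plus DMSO wells; higher means more STAT3 reporter activation so hits are non-selective activators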
The depositor's hits bear a star; / = no result given.

SMILES | AHR act | MDM2 E3 inh | NF-kB neuron act | APP 5'UTR act | STAT1 activator | PERK inh | STAT1 activ conf | NFkB act | STAT3 act STAT1c
CCCn1nnc(NC(=O)c2ccc3ccccc3c2)n1 | 3 | -91 | 3.2 | 35 | 154* | 0 | 128 | 126 | 95
CC(=O)c1ccc(S(=O)(=O)N2CCN(C(=O)CSc3ccc(F)cc3)CC2)cc1 | -2 | / | / | / | / | / | / | / | /
CCOc1ccc(-c2nc(CN3CCCCC3CCn3cccn3)c(C)o2)cc1 (stereo unspecified) | 8 | -2 | / | / | / | -2 | / | / | /
CC(O)C(NS(=O)(=O)c1ccc(Cl)cc1)C(=O)OCC(=O)N1CCN(c2ccccc2)CC1 (stereo unspecified) | 0 | -2 | 1.1 | 2 | 98 | 0 | / | / | /
Cc1ccc(-c2ccc(CCC(=O)O)n2C(C)C)cc1 | -2 | -7 | 0.84 | 6 | 151* | 1 | 106 | 113 | 101
Brc1cccc(CNc2nc3ccccc3n2CCN2CCOCC2)c1 | 3 | 3 | 1 | 4 | 90 | 0 | / | / | /
c1ccc(-c2nc3ccccc3s2)nc1 | 30 | -45 | 4.7* | 123 | 158* | 1 | 200* | 121 | 102
C=CCn1c(=O)c(C(=O)NCc2ccccc2Cl)c(O)c2ccccc21 | 3 | / | / | / | / | / | / | / | /
COc1ccc([N+](=O)[O-])cc1NC(=S)NC(NC(=O)C(c1ccccc1)c1ccccc1)C(Cl)(Cl)Cl (stereo unspecified) | 3 | -3 | 0.75 | 16 | 92 | -1 | / | / | /
CC(=O)N1N=C(c2ccc(C)cc2)OC1c1ccc(Br)cc1 (stereo unspecified) | 5 | 7 | 3 | 38 | 154* | 1 | 182* | 148* | 117*
O=C(CCS(=O)(=O)c1ccccc1)Nc1ccc(-c2nc3ccccc3s2)cc1 | 7 | -16 | 7.2* | 170* | 165* | 1 | 240* | 113 | 89
Cc1nc(N)sc1C(=O)N/N=C/c1ccccc1[N+](=O)[O-] | 58* | 0 | 1.5 | 76 | 156* | 1 | 155* | 123 | 118*
CC(C)COc1cccc(C(=O)N(C)CC(=O)Nc2cccc3ccccc23)c1 | 4 | / | / | / | / | / | / | / | /
O=C(Nc1ccc(O)cc1)c1c(O)c2c([nH]c1=O)CCCC2 | / | -6 | 1 | 162* | 155* | 1 | 205* | 139* | 93
O=C(Nc1nccs1)c1ccc(-c2ccc([N+](=O)[O-])cc2)o1 | 6 | -19 | 1.7 | 103 | 151* | 1 | 183* | 130 | 96
COc1ccc(-c2csc(Nc3ccccc3)n2)cc1 | 6 | -13 | 5.4* | 195* | 180* | 1 | 232* | 152* | 110
Cc1ccc(OCc2ccc(Br)cc2)c([N+](=O)[O-])n1 | 0 | -15 | 3.8* | 156* | 154* | 2 | 175* | 141* | 118*
CN1C(=O)/C(=C/C=C2\SCCN2C)SC1=S | / | -30 | 4.4* | 174* | 159* | 1 | 224* | 113 | 99
CCc1ccc(NC(=O)CCC(=O)c2ccccc2)cc1 | 1 | / | / | / | / | / | / | / | /
COc1ccc(/C(C)=N/NC(=O)C2CC2)cc1 | 21 | 0 | 1.2 | 10 | 104 | 1 | / | / | /
COc1ccc(-c2cc(C(=O)NCc3cccs3)no2)cc1 | 15 | -19 | / | / | / | 0 | / | / | /
CCN(CC)CCCn1c2c(c(SCC(=O)Nc3cc(OC)cc(OC)c3)nc1=O)CCC2 | -1 | / | / | / | / | / | / | / | /
O=C(Nc1ncc(Cc2cccc(Cl)c2)s1)c1cccs1 | -1 | / | 3 | 65 | 124 | -1 | / | / | /
CC[C@@H]1C=C(C(=O)O)[C@H](c2ccc(OC)c(OC)c2)N1S(=O)(=O)c1ccc(C)cc1 | -1 | / | / | / | / | / | / | / | /
CCCC(=O)OCC(=O)Nc1ccc(N=Nc2ccccc2)cc1 | 13 | -3 | 4.7* | 98 | 155* | 0 | 189* | 137* | 117*
SMILES | AHR act | MDM2 E3 inh | NF-kB neuron act | APP 5'UTR act | STAT1 activator | PERK inh | STAT1 activ conf | NFkB act | STAT3 act STAT1c
CCn1c2ccccc2c2cc(NC(=O)CN(C)CC(=O)Nc3ccc(N4CCOCC4)cc3)ccc21 | 46 | 3 | 0.71 | 18 | 110 | -1 | / | / | /
CCn1ncc(C(=O)Nc2ccc([N+](=O)[O-])cc2OC)c1C | 40 | / | / | / | / | / | / | / | /
O=C1c2ccccc2C(=O)N1CCc1c[nH]c2ccccc12 | 14 | -3 | 4.6* | 101 | 158* | 0 | 177* | 129 | 99
Cc1ccc(/C(N)=N/OC(=O)c2cccs2)cc1 | -6 | -27 | 1.1 | / | 164* | 1 | 188* | 142* | 116*
Cc1cc2oc(C(=O)NCCc3ccc(S(N)(=O)=O)cc3)c(C)c2cc1C | -1 | -7 | 1 | 2 | 95 | 1 | / | / | /
Cc1cc(C)n(-c2ccc(C(=O)Nc3ccccn3)cc2)n1 | 4 | -30 | 4.1* | 142* | 156* | 1 | 181* | 111 | 97
Cc1ccccc1-c1nnc(Cc2ccccc2)o1 | -4 | -2 | 2.5 | 71 | 154* | 0 | 175* | 135* | 108
N/C(=N\OC(=O)c1cc(Br)ccc1Cl)c1cccnc1 | 25 | -11 | 2 | 36 | 115 | 0 | / | / | /
COn1c(-c2ccc(Cl)cc2)nc2ccc(Cl)cc21 | 30 | -13 | 2 | / | 116 | 0 | / | / | /
CCOc1ccccc1Nc1nnc(SCC(=O)NC2CCS(=O)(=O)C2)s1 (stereo unspecified) | 3 | / | / | / | / | / | / | / | /
C=CCNC(=O)c1ccccc1NC(=O)c1ccccc1C | 27 | -12 | 1.5 | 9 | 99 | 0 | / | / | /
CC(C)c1ccc(/C=N/NC(=O)c2cccc(Cl)c2)cc1 | 7 | -4 | 5.7* | 71 | 184* | 0 | 220* | 137* | 126*
C=CCn1c(=O)c(C(=O)Nc2ccccc2S(N)(=O)=O)c(O)c2ccccc21 | 29 | -9 | 3.1 | 46 | 171* | 0 | 187* | 129 | 146*
COC(=O)c1ccc(-c2ccc(Cl)cc2)nc1C | -5 | -21 | 5.9* | 179* | 186* | 1 | 241* | 136* | 111*
CN(C)c1ccc(/C=N/N=C/c2ccccc2O)cc1 | 9 | -53 | 3.6* | 165* | 156* | -1 | 208* | 87 | 75
CC1CC1C(=O)Nc1ccc(-c2ccccc2)cc1 (stereo unspecified) | -4 | -5 | 3.3* | 121 | 155* | 1 | 162* | 127 | 97
C1CC(CN2CCOCC2)CN(Cc2nc(CC3CC3)no2)C1 (stereo unspecified) | -4 | -12 | 1.1 | 14 | 99 | 0 | / | / | /
